Laboratory results taken from ChEMBL document CHEMBL4007489, “First Bispecific Inhibitors of the Epidermal Growth Factor Receptor Kinase and the NF-κB Activity As Novel Anticancer Agents” (J Med Chem, 2017).
Calls of active or inactive are those of the source. The calls are words filed in the database; no cut-off is given here.

What was measured:
[1] = target: T1, Epidermal growth factor receptor (Homo sapiens, UniProt P00533); assay: biochemical; format: cell-based
[2] = cells; format: cell-based; conditions: Homo sapiens, U-937
[3] = species: Homo sapiens; assay: Inhibition of TNFalpha-stimulated NF-kappaB (unknown origin) expressed in human U937 cells at 5 uM incubated for 3 hrs followed by TNFalpha stimulation measured after 2.5 hrs by luciferase reporter gene assay; format: cell-based
[4] = target: T1, Epidermal growth factor receptor; conditions: at 150 nM
[5] = test system: MDA-MB-231; assay: Growth inhibition of human MDA-MB-231 cells at 20 uM after 48 hrs by MTT assay; format: functional, cell-based
Method in brief: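 MDA-MB-231 cells seeded at 45000 per well and left to adhere overnight; compounds added after 24 h. Incubated a further 48 h at 37 °C. MTT added for 1 h, then cells lysed with 10% SDS in 0.01 N HCl for at least 2 h at 37 °C. Absorbance read at 570 nm.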

[6] = species: Homo sapiens; assay: Inhibition of TNFalpha-stimulated NF-kappaB (unknown origin) expressed in human U937 cells at 1 to 5 uM incubated for 3 hrs followed by TNFalpha stimulation measured after 2.5 hrs by luciferase reporter gene assay; format: cell-based
[7] = test system: MDA-MB-231; assay: cells; format: functional; conditions: Homo sapiens, MDA-MB-231, 48 h
[8] = species: Homo sapiens; conditions: at 10 µM;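 further: luciferase reporter readout of NF-kappaB activity in human U937 cells, compound added 3 h before TNFalpha stimulation, signal read 2.5 h after stimulation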
[9] = target: Transcription factor p65 (Homo sapiens) (UniProt Q04206); assay: Inhibition of IL-1beta-stimulated nuclear translocation of GFP-tagged NF-kappaB-p65 (unknown origin) expressed in CHO cells preincubated with IL-1beta for 30 mins followed by compound addition by fluorescence assay; format: cell-based
Transcription factor p65 (Homo sapiens), sequence (Q04206 whole entry, the tested form may be a part): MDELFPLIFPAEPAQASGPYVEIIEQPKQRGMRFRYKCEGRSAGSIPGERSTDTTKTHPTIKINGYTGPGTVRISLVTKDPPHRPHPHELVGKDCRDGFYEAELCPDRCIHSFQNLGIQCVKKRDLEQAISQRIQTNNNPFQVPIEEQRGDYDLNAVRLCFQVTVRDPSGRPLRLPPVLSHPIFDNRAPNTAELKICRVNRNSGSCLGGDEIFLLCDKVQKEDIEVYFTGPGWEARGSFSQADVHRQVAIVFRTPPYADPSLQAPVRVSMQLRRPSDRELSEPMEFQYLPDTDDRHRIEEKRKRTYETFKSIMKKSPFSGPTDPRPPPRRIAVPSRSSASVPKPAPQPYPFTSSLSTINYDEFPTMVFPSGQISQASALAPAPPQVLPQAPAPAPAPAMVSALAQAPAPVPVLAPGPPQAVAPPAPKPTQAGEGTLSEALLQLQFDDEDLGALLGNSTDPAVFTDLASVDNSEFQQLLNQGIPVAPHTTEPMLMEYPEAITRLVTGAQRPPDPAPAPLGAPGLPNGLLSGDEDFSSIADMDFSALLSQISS
Method in brief: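 A GFP-NF-κB-p65 fusion was used; cells were stimulated for 30 min with 25 ng/mL IL-1β. Translocation of the fusion protein from cytoplasm to nucleus was imaged, and the system automatically quantified the ratio of cytoplasmic to nuclear fluorescence per well.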

[10] = target: T2, Proteasome Macropain subunit MB1 (Homo sapiens) (UniProt P28074); assay: Inhibition of chymotrypsin like activity of 26S proteasome derived from human MDA-MB-231 cells at 1 uM
T2 sequence (whole entry): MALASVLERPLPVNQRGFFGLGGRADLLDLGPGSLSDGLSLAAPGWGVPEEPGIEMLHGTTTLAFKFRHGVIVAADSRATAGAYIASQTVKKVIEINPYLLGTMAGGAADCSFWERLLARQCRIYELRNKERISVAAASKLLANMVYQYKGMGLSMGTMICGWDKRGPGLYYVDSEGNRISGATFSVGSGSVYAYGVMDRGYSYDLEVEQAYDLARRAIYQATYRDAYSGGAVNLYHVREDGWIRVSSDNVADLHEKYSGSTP
Method in brief: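 Total protein extract from MDA-MB-231 cells served as the source of 26S proteasome. Trypsin-like, chymotrypsin-like and caspase-like activities were each measured with a specific fluorigenic peptide substrate.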

[11] = target: T3, Proteasome component C5 (Homo sapiens) (UniProt P20618); conditions: 1 uM
T3 sequence (whole entry): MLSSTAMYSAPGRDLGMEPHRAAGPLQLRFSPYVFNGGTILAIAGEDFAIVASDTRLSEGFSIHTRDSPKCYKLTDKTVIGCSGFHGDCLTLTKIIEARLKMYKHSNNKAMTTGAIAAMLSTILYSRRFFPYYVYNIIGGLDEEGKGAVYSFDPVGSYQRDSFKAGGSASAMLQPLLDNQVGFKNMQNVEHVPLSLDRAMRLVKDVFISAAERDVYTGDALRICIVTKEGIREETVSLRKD

[12] = target: Proteasome Macropain subunit (Homo sapiens) (UniProt P49721); conditions: 1 uM
Proteasome Macropain subunit (Homo sapiens), sequence (P49721 whole entry): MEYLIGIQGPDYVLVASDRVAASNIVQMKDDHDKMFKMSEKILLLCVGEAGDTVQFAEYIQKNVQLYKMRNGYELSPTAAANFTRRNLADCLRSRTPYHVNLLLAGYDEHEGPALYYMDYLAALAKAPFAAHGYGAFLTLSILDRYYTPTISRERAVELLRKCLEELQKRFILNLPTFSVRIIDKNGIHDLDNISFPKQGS

[13] = Half life in Sprague-Dawley rat liver microsomes assessed as parent compound remaining at 0.5 uM in presence of NADPH by LC-MS/MS analysis; format: ADME, microsome
[14] = Blood clearance in Sprague-Dawley rat by LC-MS/MS analysis; format: ADME
[15] = Cmax in NMRI nu/nu mouse at 10 mg/kg, sc administered as single dose by LC-MS analysis; format: ADME, organism-based; parameters: dose 10 mg/kg, route subcutaneous; conditions: in vivo
Method in brief: (§1)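 Female NMRI nu/nu mice (28−32 g), nine animals per compound. Single sc injection of 10 mg/kg, formulated at 1 mg/mL in PBS/propylene glycol (80:20, v/v) by ultrasonication. Blood sampled at 10 min, 30 min, 1, 3, 8 and 24 h, two samples per animal, into heparinized tubes. Plasma proteins precipitated with acetonitrile containing griseofulvin internal standard. Quantified by LC-MS against calibration standards prepared in drug-free plasma.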

[16] = Tmax in NMRI nu/nu mouse at 10 mg/kg, sc administered as single dose by LC-MS analysis; format: ADME, organism-based; conditions: in vivo
Method in brief: as §1

[17] = Drug uptake in NMRI nu/nu mouse at 10 mg/kg, sc administered as single dose after 24 hrs by LC-MS analysis; format: ADME, organism-based; conditions: in vivo, read-out: Drug uptake
Method in brief: as §1

[18] = Half life in NMRI nu/nu mouse at 10 mg/kg, sc administered as single dose by LC-MS analysis; format: ADME, organism-based; conditions: in vivo
Method in brief: as §1

[19] = AUC (0 to 24 hrs) in NMRI nu/nu mouse at 10 mg/kg, sc administered as single dose by LC-MS analysis; format: ADME, organism-based; parameters: dose 10 mg/kg, time < 24 hr, route subcutaneous; conditions: in vivo
Method in brief: as §1

[20] = AUC (0 to infinity) in NMRI nu/nu mouse at 10 mg/kg, sc administered as single dose by LC-MS analysis; format: ADME, organism-based; parameters: dose 10 mg/kg, route subcutaneous, time infinity; conditions: in vivo
Method in brief: as §1

[21] = Apparent oral clearance in NMRI nu/nu mouse at 10 mg/kg, sc administered as single dose by LC-MS analysis; format: ADME, organism-based; conditions: in vivo
Method in brief: as §1

[22] = test system: Mus musculus; assay: Toxicity in human MDA-MB-231 cells xenografted NMRI nu/nu mouse assessed as anomalous behaviour at 10 mg/kg, sc administered 5 days post tumor cell inoculation treated for 14 days followed by treatment pause for 6 days followed by treatment continuation on every second day until day 28 measured on day 7, 14 and day 28; format: organism-based; conditions: in vivo
Method in brief: (§2)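 Mice bearing MDA-MB-231 xenografts were monitored for behaviour and body weight over the 28-day sc dosing schedule. Organ morphology was inspected after sacrifice.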

[23] = test system: Mus musculus; assay: Toxicity in human MDA-MB-231 cells xenografted NMRI nu/nu mouse assessed as effect on organ morphology at 10 mg/kg, sc administered 5 days post tumor cell inoculation treated for 14 days followed by treatment pause for 6 days followed by treatment continuation on every second day until day 28 measured on day 7, 14 and day 28; format: organism-based; conditions: in vivo
Method in brief: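 Female NMRI nu/nu mice (~8 weeks old) received 2 × 10^6 MDA-MB-231 cells in Matrigel into each flank. Dosing began 5 days later (day 1), with 6 mice per group. Compound or vehicle was given sc in PBS/propylene glycol (80:20, v/v) at 1 mg/mL. Behaviour and body weight were followed. Organs were inspected morphologically after sacrifice on day 28.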

[24] = test system: Mus musculus; assay: Toxicity in human MDA-MB-231 cells xenografted NMRI nu/nu mouse assessed as effect on body weight at 10 mg/kg, sc administered 5 days post tumor cell inoculation treated for 14 days followed by treatment pause for 6 days followed by treatment continuation on every second day until day 28 measured on day 7, 14 and day 28; format: organism-based; conditions: in vivo
Method in brief: as §2

[25] = test system: Mus musculus; assay: Toxicity in NMRI nu/nu mouse assessed as anomalous behaviour at 10 mg/kg, sc administered as single dose; format: organism-based; conditions: in vivo
[26] = test system: Mus musculus; assay: Toxicity in NMRI nu/nu mouse assessed as effect on organ morphology at 10 mg/kg, sc administered as single dose; format: organism-based; conditions: in vivo
[27] = Solubility in water; format: physicochemical; conditions: buffer

T1 sequence (P00533 whole entry): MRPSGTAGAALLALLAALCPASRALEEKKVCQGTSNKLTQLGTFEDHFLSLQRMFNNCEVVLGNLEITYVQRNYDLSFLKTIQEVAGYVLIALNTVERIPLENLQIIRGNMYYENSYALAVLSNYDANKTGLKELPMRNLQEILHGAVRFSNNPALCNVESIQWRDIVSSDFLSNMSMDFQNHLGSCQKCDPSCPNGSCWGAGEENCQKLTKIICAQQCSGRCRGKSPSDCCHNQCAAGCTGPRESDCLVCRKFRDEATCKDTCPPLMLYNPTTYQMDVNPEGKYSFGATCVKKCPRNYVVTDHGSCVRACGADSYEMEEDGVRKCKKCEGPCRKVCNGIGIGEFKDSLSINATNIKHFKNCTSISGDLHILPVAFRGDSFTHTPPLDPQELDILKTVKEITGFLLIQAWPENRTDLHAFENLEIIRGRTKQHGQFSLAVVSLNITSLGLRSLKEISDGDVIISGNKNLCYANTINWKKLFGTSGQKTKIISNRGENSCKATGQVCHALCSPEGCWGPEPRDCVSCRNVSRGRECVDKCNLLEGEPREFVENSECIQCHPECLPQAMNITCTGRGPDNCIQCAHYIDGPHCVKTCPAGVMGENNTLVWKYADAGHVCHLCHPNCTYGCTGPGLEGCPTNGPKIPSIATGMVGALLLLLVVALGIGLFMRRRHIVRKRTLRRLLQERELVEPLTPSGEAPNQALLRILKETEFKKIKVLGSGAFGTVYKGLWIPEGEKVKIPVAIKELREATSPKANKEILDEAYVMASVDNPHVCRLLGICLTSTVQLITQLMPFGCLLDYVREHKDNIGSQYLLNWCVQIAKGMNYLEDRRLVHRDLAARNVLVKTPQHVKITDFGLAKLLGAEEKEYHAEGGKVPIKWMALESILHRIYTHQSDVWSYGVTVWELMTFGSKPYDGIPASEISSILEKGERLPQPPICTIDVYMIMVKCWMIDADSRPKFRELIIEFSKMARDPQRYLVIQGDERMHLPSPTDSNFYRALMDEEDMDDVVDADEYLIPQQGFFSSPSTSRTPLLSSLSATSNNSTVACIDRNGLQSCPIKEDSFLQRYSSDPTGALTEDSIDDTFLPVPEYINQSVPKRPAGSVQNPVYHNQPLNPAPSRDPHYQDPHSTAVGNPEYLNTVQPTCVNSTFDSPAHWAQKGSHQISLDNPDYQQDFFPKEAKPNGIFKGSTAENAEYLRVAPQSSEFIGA

Row | SMILES | IC50 [1] | IC50 [2] | inhibition [3] | inhibition [4] | GI50 [7] | inhibition [8] | other results
1 | Cc1nnc(NC(=S)Nc2ccc3ncnc(Nc4cccc(Cl)c4)c3c2)s1 | 120 nM | 1200 nM | 76.1% | 70.8% | – | – | –
2 | S=C(Nc1ccc2ncnc(Nc3cccc(Cl)c3)c2c1)Nc1ncc(Cl)s1 | 120 nM | 700 nM | 88.2% | 60% | – | – | growth inhibition (GI) [5]: inactive
3 | O=C1NC(=O)/C(=C/c2cccc(C(F)(F)F)c2)S1 | – | – | – | – | – | – | inhibition [6]: inactive
4 | S=C(Nc1cncc(Cl)c1)Nc1ccc2ncnc(Nc3cccc(Cl)c3)c2c1 | 55.5 nM | 3000 nM | 78% | 85% | – | – | –
5 | S=C(Nc1ccc2ncnc(Nc3cccc(Br)c3)c2c1)Nc1ccc(Cl)cc1Cl | 48.9 nM | 2900 nM | – | 66% | 12200 nM | 93.1% | –
6 | S=C(NCc1ccccc1)Nc1ccc2ncnc(Nc3ccc(-c4ccccc4)cc3)c2c1 | > 150 nM | 4400 nM | – | 14.5% | 8400 nM | 89.1% | –
7 | CC(C)c1ccc(Nc2ncnc3ccc(NC(=S)NCc4ccccc4)cc23)cc1 | > 150 nM | 4300 nM | – | 4.2% | 12800 nM | 95.7% | –
8 | CC(C)C[C@H](NC(=O)[C@H](Cc1ccccc1)NC(=O)c1cnccn1)B(O)O | – | – | – | – | – | – | inhibition [9]: Dose-dependent effect; inhibition [10]: Active; inhibition [11]: Active; inhibition [12]: Active
9 | S=C(Nc1cc(Cl)cc(Cl)c1)Nc1ccc2ncnc(Nc3cccc(Br)c3)c2c1 | 146 nM | 1800 nM | – | 50.9% | 3000 nM | 99.6% | –
10 | S=C(Nc1ccccc1)Nc1ccc2ncnc(Nc3cccc(Br)c3)c2c1 | 15.8 nM | 5200 nM | – | 86.5% | 10000 nM | 90.7% | –
11 | CC(C)(C)c1ccc(Nc2ncnc3ccc(NC(=S)NCc4ccccc4)cc23)cc1 | > 150 nM | 5510 nM | – | 0.9% | 8700 nM | 91.9% | –
12 | FC(F)(F)c1ccc(NC(=S)Nc2ccc3ncnc(Nc4cccc(Br)c4)c3c2)cc1 | > 150 nM | 1700 nM | – | 38.1% | 12200 nM | 94.8% | –
13 | S=C(Nc1ccc(Br)cc1)Nc1ccc2ncnc(Nc3cccc(Br)c3)c2c1 | 35.4 nM | 2000 nM | – | 70.4% | > 30000 nM | 96.7% | –
14 | FC(F)(F)c1nnc(NC(=S)Nc2ccc3ncnc(Nc4cccc(Cl)c4)c3c2)s1 | 130 nM | 1000 nM | 80.5% | 70.7% | – | – | –
15 | S=C(NCc1ccccc1)Nc1ccc2ncnc(Nc3ccc(Br)cc3)c2c1 | > 150 nM | 3800 nM | – | 47.7% | 15100 nM | 92.1% | –
16 | FC(F)(F)c1csc(NC(=S)Nc2ccc3ncnc(Nc4cccc(Cl)c4)c3c2)n1 | 137 nM | 600 nM | 92% | 56.4% | 900 nM | – | half-life at 0.5 µM [13]: 0.367 h; clearance [14]: 51 mL/min/kg; Cmax [15]: 101 ng/mL; Tmax [16]: 1 h; concentration at 24 h [17]: 3.5 ng/mL; half-life [18]: 4.3 h; AUC(0-t) at 24 h [19]: 1040 ng·h/mL; AUC(0-inf) [20]: 1060 ng·h/mL; CL/F [21]: 157 mL/min/kg; Activity [22]: Non-Toxic; Activity [23]: Non-Toxic; Activity [24]: Non-Toxic; Activity [25]: Non-Toxic; Activity [26]: Non-Toxic; solubility [27]: Soluble
17 | Fc1ccc(NC(=S)Nc2ccc3ncnc(Nc4cccc(Cl)c4)c3c2)cc1F | – | – | 37.6% | 44.4% | – | – | –
18 | CCc1cccc(Nc2ncnc3ccc(NC(=S)NCc4ccccc4)cc23)c1 | > 150 nM | 4800 nM | – | 41.7% | 10500 nM | 92.5% | –
